# Shown are actives, neighbours in structure and some others; about 5.1% of the full set was active somewhere.
# NF-kB neuron act: compounds increasing NF-kB expression in human neuronal cells; NF-kB reporter expression; stronger effect = higher value; fold change at 12.5 µM; AID 1239; actives 1.6% (n = 190,000); in the data active = fold change above about 3.3
# APP 5'UTR act: activates APP 5'UTR luciferase reporter; SH-SY5Y APP 5'UTR luciferase reporter, luminescence; zero percent = DMSO vehicle wells; AID 1276; actives 1% (n = 190,000); activation, % at 2 µM;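 active = activation above a set limit, based on mean plus 3 SD of controls, cut at about 140% in these data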
# STAT1 act: increases IFN-gamma driven STAT1 reporter signal | NIH 3T3 STAT1-luciferase reporter, luminescence; 100% = IFN-gamma alone, no compound | activation (% of control), % at 5.5 µM | AID 932 | actives 2.6% (n = 200,000);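 active = activation above the screen-wide mean activation plus 3 SD, cut at about 130% in these data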;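 also: raw ratio to IFN-gamma control signal so 100% means no change and 0% no light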
# STAT3 blocker: reduces IL-6 driven STAT3 reporter signal. U3A cells, IL-6 STAT3-luciferase reporter, luminescence; host cell line lacks STAT1. actives 0.89% (n = 190,000). AID 862. inhibition, % at 5.5 µM;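 active = inhibition above the mean inhibition across all screened compounds plus 3 SD, cut at about 44% in these data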;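 also: 0% = DMSO only wells and 100% = 100 µM nifuroxazide control wells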
# STAT1 inh: reduces IFN-gamma driven STAT1 reporter signal; NIH 3T3 STAT1-luciferase reporter, luminescence; actives 0.35% (n = 200,000); inhibition, % at 5.5 µM;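 active = inhibition above a set limit, the mean inhibition across all tested compounds plus 3 SD, cut at about 34% in these data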;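 also: 0% = IFN-gamma with DMSO and 100% = IFN-gamma with 300 µM nifuroxazide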
# STAT3 act: activators of IL-6 induced STAT3 signaling | U3A cells, IL-6 STAT3-luciferase reporter, luminescence; 100% = signal with IL-6 EC80 alone | activation (% of control), % at 5.6 µM | actives 0.91% (n = 190,000);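 active = activation above the screen-wide mean of compound activation plus 3 SD, cut at about 130% in these data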;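 also: 0% = background luminescence of wells with medium and substrate only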
#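 Detection: reporter luminescence signal / Assay system: STAT1-lacking human U3A cells, STAT3 luciferase reporter / Incubation: compound pre-incubation 1 h before IL-6, then 6 h stimulation at 37 °C / Control set: IL-6-only high control / Read-out: % activation relative to IL-6 control / Probe or stimulus: Interleukin-6, 33 ng/mL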
# * = called active by the depositor; x = no result shown.
SMILES,NF-kB neuron act,APP 5'UTR act,STAT1 act,STAT3 blocker,STAT1 inh,STAT3 act
O=C(c1cc2c(=O)n3ccccc3nc2s1)N1CCOCC1,2.01,45.3,131.2*,-4.1,-35.9,107.2
O=C(NCC1CCCO1)c1cc2ccccc2oc1=O (stereo not given),1.05,-0.8,95.2,3.2,3.3,99.2
C=CCN1C(=O)N/C(=C/c2ccc(N3CCOCC3)o2)C1=O,0.44,-88.5,78.2,17.5,25.1,84.3
O=C(Nc1ccc2c(c1)OCCO2)c1cnc2ccccn2c1=O,x,41.4,154.1*,33.5,-63.3,74.9
CCN(CC)C(=O)Cn1cnc2sc(C(=O)N3CCN(Cc4ccc5c(c4)OCO5)CC3)c(C)c2c1=O,1.03,23.2,93.3,19.7,5.6,91.0
Cc1cccc(NC(=O)c2cc3ccccc3o2)c1,6.7*,177.8*,136.1*,8.0,-39.1,95.7
CC(Oc1ccc(Cl)cc1Cl)c1nc(-c2ccc(NC(=O)c3ccccn3)cc2)no1 (stereo not given),1.3,146.9*,128.7*,34.8,-32.2,74.0
O=C1CC(c2ccco2)CC2=C1C1c3ccccc3C(=O)N1c1ccccc1N2 (stereo not given),8.45*,18.9,101.4,2.6,-1.5,100.2
COc1cccc2cc(C(=O)N3CCCCC3C)c(=O)oc12 (stereo not given),0.97,-7.4,100.3,7.0,-2.3,96.8
O=C1CCN(C(=O)/C=C/c2ccccc2)c2ccccc21,1.95,15.3,129.3*,11.7,-30.6,90.9
COc1ccc(-c2nc(NC3=NCCCCC3)sc2C)cc1,1.04,-5.7,90.5,-4.9,9.9,107.4
Cc1ccc(C2=NN=C(NC(=O)C(F)(F)F)SC2)cc1,4.28*,47.5,104.2,29.4,-6.3,77.8
CCOC(=O)C(C)n1nc(/C=C/c2ccc(OC)cc2)ccc1=O (stereo not given),1.18,14.4,96.2,10.6,4.5,92.7
CCOC(=O)c1c(C)[nH]c(C(=O)COC(=O)[C@H](C)NC(=O)c2ccccc2Cl)c1C,1.63,36.0,107.3,9.1,-8.0,96.5
COc1ccc(OC)c(-c2csc(NC(=O)C3COc4ccccc4O3)n2)c1 (stereo not given),1.36,4.0,97.2,19.9,1.6,88.4
CCN(CC)c1ccc(NC(=O)c2ccc(Br)o2)cc1,6.97*,178.0*,132.7*,-2.3,-33.2,107.7
O=C(CSc1n[nH]c(-c2ccccc2)n1)NCc1cccc(C(=O)O)c1,1.14,8.2,107.4,5.1,-10.2,98.5
O=C(OCC(=O)c1c[nH]c2ccccc12)c1ccc([N+](=O)[O-])s1,x,1.6,87.0,-34.4,12.8,135.2*
N/C(=N\OC(=O)/C=C/c1ccccc1)c1ccccn1,1.14,160.5*,110.1,31.7,-12.4,77.9
COCC(C)NC(=O)c1cc(-c2ccc(O)cc2)on1 (stereo not given),1.68,23.2,110.0,5.1,-11.2,100.1
CCOc1ccc(-c2cn(-c3ccc(OC)cc3)c(SC)n2)cc1,3.8*,127.7,143.6*,-6.5,-49.0,103.4
CCC(C)c1ccc(NC(=O)c2cccs2)cc1 (stereo not given),10.6*,149.6*,129.9*,36.2,-32.8,73.0
Fc1ccccc1CSc1nnc(-c2cccs2)o1,4.07*,119.3,146.2*,-5.2,-51.9,106.5
COC(=O)[C@@H]1CCCN1C(=O)CCc1nnc(CCc2c[nH]c3ccccc23)o1,1.73,-19.5,99.7,-3.8,-1.4,105.3
CC(=O)c1cnc2n(c1=O)CCS2,1.13,-13.6,105.5,0.1,-6.5,101.7
SMILES,NF-kB neuron act,APP 5'UTR act,STAT1 act,STAT3 blocker,STAT1 inh,STAT3 act
Cc1cc(C(=O)CN2CCC(C)CC2)c(C)n1-c1ccccc1F,0.31,131.8,135.4*,29.9,-38.9,71.5
COc1ccc(CNc2ccc(C)c(C)c2)cc1,1.77,25.4,129.6*,-0.2,-32.0,105.3
Cc1ccc(C(=O)Nc2ccc3c(c2)OCCO3)o1,4.01*,107.2,109.5,20.1,-10.5,87.2
CCC(=O)Nc1ccc(/C(C)=N/NC(=O)c2c(Br)c(C)nn2C)cc1,0.88,-7.3,90.9,-0.5,10.2,99.6
COC(=O)CCC(=O)c1oc2ccc(OC)cc2c1N,1.75,-64.1,110.9,33.2,-11.9,76.8
N/C(=N\OC(=O)c1ccccc1)c1ccccn1,0.99,150.3*,33.4,71.8*,71.0*,40.8
COc1ccc(/C=C/c2nc3ccccc3n2C)cc1,0.85,-19.2,13.7,101.9*,94.1*,9.9
CC1(C)Oc2nc3ccccc3n2/C1=C\C#N,1.04,2.0,95.5,5.6,4.0,96.5
O=C(Cc1c(Sc2ccccc2)c2ccccc2n1Cc1ccccc1)NCCO,0.78,-14.3,95.1,-9.8,5.5,105.9
CNC(=O)CSc1ncnc2c1cnn2-c1ccccc1,1.82,20.2,114.5,14.2,-18.2,93.0
Cc1ccc(-n2c(C)nc3c(cnn3-c3ccccc3Cl)c2=O)cc1C,0.58,1.9,89.8,15.0,11.2,91.7
COc1ccc(C(=O)Nc2nnc(-c3cccs3)s2)cc1,3.34*,46.7,121.6,-71.5,-23.4,156.9*
CSc1nnc2c(n1)[nH]c1c(C)cccc12,1.43,17.0,118.3,31.2,-20.1,76.2
Cc1nc2cc(NC(=O)Nc3ccc(N4CCOCC4)cc3)ccc2n1C,0.94,8.1,103.0,15.6,-3.3,90.9
O=C(CSC1=NCCN1)Nc1cccc(C(F)(F)F)c1,1.22,-1.8,141.6*,-7.9,-44.3,106.1
CC(=O)c1ccc(NC(=O)Nc2ccc(Cl)cc2)cc1,3.62*,165.6*,133.2*,-4.9,-36.1,105.3
COc1ccc(NC(=O)CN(C)Cc2c(F)cccc2Cl)cc1S(=O)(=O)N1CCCCC1,0.64,-10.2,101.3,4.5,-2.9,97.3
Cc1ccccc1N=C1NC(=O)/C(=C/c2cccn2-c2cccc(C(=O)O)c2)S1,1.12,5.1,103.0,6.2,-5.2,104.1
Cc1c(C(=O)NC(=S)Nc2ccc(N3CCOCC3)cc2)cccc1[N+](=O)[O-],1.17,-2.4,95.3,12.7,3.5,91.3
Cc1occc1-c1nnc(-c2cc([N+](=O)[O-])cc([N+](=O)[O-])c2)o1,0.98,-4.8,100.3,7.8,-2.2,95.3
COc1ccccc1S(=O)(=O)CC(O)COc1ccc(F)cc1Cl (stereo not given),0.86,-1.9,107.7,7.7,-10.2,102.6
C/C(=N\Nc1nc2ccccc2s1)c1ccc2c(c1)OCO2,3.37*,46.6,120.8,-3.7,-23.3,100.9
CC(=O)Oc1ccc(Oc2ccc(-c3noc(C)n3)cc2)cc1,5.65*,25.2,111.9,13.3,-12.8,91.9
Oc1ccc(Cl)cc1-c1cc(-c2cccc(Br)c2)n[nH]1,1.29,8.6,100.0,11.0,0.0,96.8
COc1cc(/C=N/NC(=O)Cn2ccc(C(F)(F)F)n2)cc(OC)c1OC,1.16,-20.6,99.9,4.0,1.8,100.9

# Bioassay records: PubChem BioAssay, several laboratories
